Measured values pooled from the literature.
Target: Serine/threonine-protein kinase 25 (STK25, Homo sapiens, UniProt O00506)

SMILES | assay | conditions | endpoint | value
CC1=C(C#N)C(c2ccc3c(c2)c(NC(=O)c2ccccc2C)nn3C)C(C#N)=C(C)N1 | cell-free assay, competition with immobilised ligand | 1 µM | remaining binding | 100%
Cc1cnc(NC2CCOCC2)nc1-n1cnc(C(=O)NC(CN)c2cc(F)cc(Cl)c2)c1 (centres unmarked) | enzyme activity, inhibitor, radiometric | 1 µM | remaining activity | 71%
CC(C)(C)c1nc(-c2cccc(NS(=O)(=O)c3c(F)cccc3F)c2F)c(-c2ccnc(N)n2)s1 | enzyme activity, inhibitor, radiometric | 1 µM | remaining activity | 51%
C#Cc1cccc(Nc2ncnc3cc(OCCOC)c(OCCOC)cc23)c1 | cell-free assay | 0.5 µM | remaining signal | 99.4%
CN(C)c1ncc(F)c(-c2cnn3ncccc23)n1 | binding | 1 µM | remaining binding | 100%
COc1ccc2c(O[C@@H]3C[C@H]4C(=O)N[C@]5(C(=O)O)CC5/C=C\CCCCC[C@H](NC(=O)OC5CCCC5)C(=O)N4C3)cc(-c3csc(NC(=O)C(C)C)n3)nc2c1C (some centres unmarked) | cell-free assay, competition with immobilised ligand | 1 µM | remaining binding | 100%
Cn1c2c(c3ccc(Cl)c(Cl)c31)C(C#N)C(C)(C)NC2=O (centres unmarked) | thermal stability, DSF | 10 µM | ΔTm | 1.2 °C
CNC(=O)c1ccc(Nc2ncc(C(F)(F)F)c(NCc3nccnc3N(C)S(C)(=O)=O)n2)cc1 | cell-free assay, competition with immobilised ligand | 0.1 µM | remaining binding | 85%
COc1cc2ncnc(Nc3ccc(Oc4ccccc4)cc3C)c2cc1OC | enzyme activity, inhibitor | 1 µM | inhibition | -2%
CN1CCC2(CC1)NC(=O)c1c(c3ccc(Cl)c(Cl)c3n1C)C2C#N (racemic) | thermal stability, DSF | 10 µM | ΔTm | 0.3 °C
Cc1ccc(NC(=O)c2ccc(C)c(C(F)(F)F)c2)cc1C#Cc1nn(C2CCC(O)CC2)c2ncnc(N)c12 (centres unmarked) | cell-free assay | 10 µM | remaining signal | 66%
CCCCNc1ncc2c(-c3ccc(F)cc3)nn(C[C@H]3CC[C@H](N)CC3)c2n1 | target engagement in cells, inhibitor, chemoproteomics | 20 mM | inhibition | 5.7%
N#CCCc1ccc2c(c1)-c1[nH]c3ccc([N+](=O)[O-])cc3c1CC(=O)N2 | cell-free assay | 0.5 µM | remaining signal | 91.1%
C[C@@H]1CN(c2cc(-c3n[nH]c4ccc(OC5(C)CC5)cc34)ncn2)C[C@H](C)O1 | cell-free assay, competition with immobilised ligand | 0.1 µM | remaining binding | 100%
CCCS(=O)(=O)Nc1ccc(F)c(C(=O)c2c[nH]c3ncc(-c4ccc(Cl)cc4)cc23)c1F | enzyme activity, inhibitor | 1 µM | inhibition | < 10%
C[C@@H]1CN(c2cc(-c3nn(C)c4ccc(OC5(C)CC5)cc34)ncn2)C[C@H](C)O1 | cell-free assay, competition with immobilised ligand | 1 µM | remaining binding | 100%
c1ccc(CNc2nc(N3CCOc4ccccc43)nc3c2CCCC3)cc1 | target engagement in cells, inhibitor, chemoproteomics | 20 mM | inhibition | 34.6%
COc1cc(-c2cc(-c3ccc(N4CCNCC4)cc3)cnc2C)cc(OC)c1OC | enzyme activity, inhibitor | 1 µM | inhibition | 2%
CC(=O)c1c(NS(C)(=O)=O)c2cc(-c3ccc(Cl)cc3)c(-c3ccc(Cl)cc3Cl)nc2n(C)c1=O | cell-free assay, competition with immobilised ligand | 1 µM | remaining binding | 100%
Cn1c2c(c3ccc(Cl)c(Cl)c31)C(C#N)C1(CCOCC1)NC2=O (centres unmarked) | thermal stability, DSF | 10 µM | ΔTm | 0.4 °C
Cc1sc(C(=O)NC2COC2)cc1-n1cc(NC(=O)Nc2c(F)cccc2Cl)cn1 | enzyme activity, inhibitor | 10 µM | remaining activity | 70.5%
O=C(Nc1cnc(Oc2ccc(F)cc2)nc1)N1CCc2ncccc2[C@@H]1c1ccc(F)cc1 | cell-free assay, competition with immobilised ligand | 1 µM | remaining binding | 82%
Cc1ccc(C(=O)Nc2ccc(CN3CCN(C)CC3)c(C(F)(F)F)c2)cc1C#Cc1cnc2cccnn12 | enzyme activity, inhibitor | 23.5 nM | remaining activity | 98%
CCOc1cc(-c2nncn2C)ccc1Nc1ncc2cc(C)nc(NCC(C)(C)C)c2n1 | enzyme activity, inhibitor, FRET | 1 µM | inhibition | < 15%
CCN(CC)CCNC(=O)c1c(C)[nH]c(/C=C2\C(=O)Nc3ccc(F)cc32)c1C | cell-free assay | 0.5 µM | remaining signal | 76.1%
Cn1cncc1C1=CN(c2ncnc3[nH]cnc23)CCS1 | enzyme activity, inhibitor, radiometric | 50 nM | inhibition | 13.5%
